{"source": "paper PMC10213863", "about": "(Cell Reports Medicine, 2023)", "assay_type_in_all_cases": "cell-based", "key": {"TLR7 [1]": {"molecular_target": "T1, TLR7 (Homo sapiens, UniProt Q9NYK1)", "T1 sequence (Q9NYK1 27-1049)": "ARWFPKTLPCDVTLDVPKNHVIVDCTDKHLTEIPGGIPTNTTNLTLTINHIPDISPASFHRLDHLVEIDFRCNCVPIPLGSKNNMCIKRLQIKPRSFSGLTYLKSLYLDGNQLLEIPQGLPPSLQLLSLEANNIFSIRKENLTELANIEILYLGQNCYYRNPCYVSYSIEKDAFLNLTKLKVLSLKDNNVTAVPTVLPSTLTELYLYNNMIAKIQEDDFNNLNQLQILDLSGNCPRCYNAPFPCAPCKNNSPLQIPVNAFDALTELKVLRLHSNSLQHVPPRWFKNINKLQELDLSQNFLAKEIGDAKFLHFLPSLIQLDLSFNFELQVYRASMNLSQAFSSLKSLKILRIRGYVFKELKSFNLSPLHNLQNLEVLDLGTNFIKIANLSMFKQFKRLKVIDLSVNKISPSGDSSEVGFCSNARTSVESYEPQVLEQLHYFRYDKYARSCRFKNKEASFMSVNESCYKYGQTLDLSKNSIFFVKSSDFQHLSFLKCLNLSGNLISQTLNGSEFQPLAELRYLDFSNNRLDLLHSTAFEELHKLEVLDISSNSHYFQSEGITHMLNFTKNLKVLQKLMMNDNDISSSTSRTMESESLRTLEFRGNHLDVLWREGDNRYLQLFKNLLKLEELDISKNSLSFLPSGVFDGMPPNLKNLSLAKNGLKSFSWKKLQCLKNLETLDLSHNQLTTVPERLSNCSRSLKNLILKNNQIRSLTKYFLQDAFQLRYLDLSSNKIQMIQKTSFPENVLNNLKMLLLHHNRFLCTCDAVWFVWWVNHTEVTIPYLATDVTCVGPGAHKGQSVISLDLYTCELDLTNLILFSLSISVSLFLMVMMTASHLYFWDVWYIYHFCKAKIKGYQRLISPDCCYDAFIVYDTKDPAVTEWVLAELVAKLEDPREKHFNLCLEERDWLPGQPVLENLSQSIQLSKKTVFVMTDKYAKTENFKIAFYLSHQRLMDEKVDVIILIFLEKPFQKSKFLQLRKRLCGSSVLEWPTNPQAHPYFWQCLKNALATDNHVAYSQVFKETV", "test": "HEK293-NFkB-luciferase reporter cells transfected with TLR7, R848 stimulation", "conditions": "IC50, TLR7 response in HEK transfectants, mean ± SD", "in_short": "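HEK293-NFkB-luciferase cells stably expressing HA-tagged human TLR7 or TLR8 were pre-treated 60 min at 37°C, 5% CO2 with increasing concentrations of test compound or 0.25% v/v DMSO. They were then stimulated 6 h with R848: 0.3 μM for TLR7, 4 μM for TLR8. Luciferase activity […] was read by Bright-Glo luminescence.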"}, "TLR7 [2]": {"molecular_target": "T1, TLR7", "test": "Human PBMC assay, ssRNA-induced IFN-α", "conditions": "human PBMCs, mean ± SEM (n)", "in_short": "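Human PBMCs were pre-incubated 30 min with test compound, then stimulated with the respective TLR or IL-1R agonist at doses from earlier work. Cytokines in supernatants were quantified by immunoassay. Viability across the dose range was checked by CellTiter-Glo.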"}, "TLR7 [3]": {"molecular_target": "T1, TLR7", "test": "Ramos Blue NF-κB/AP-1 reporter B cell line, TLR7 stimulation", "conditions": "Ramos cells, mean ± SD", "in_short": "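Ramos Blue B reporter cells were pre-treated 30 min at 37°C, 5% CO2 with increasing concentrations of test compound or 0.25% v/v DMSO. They were then stimulated with the respective agonist, and reporter activity was read.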"}, "murine TLR7": {"molecular_target": "murine TLR7 (Mus musculus, UniProt P58681)", "sequence (P58681 27-1050)": "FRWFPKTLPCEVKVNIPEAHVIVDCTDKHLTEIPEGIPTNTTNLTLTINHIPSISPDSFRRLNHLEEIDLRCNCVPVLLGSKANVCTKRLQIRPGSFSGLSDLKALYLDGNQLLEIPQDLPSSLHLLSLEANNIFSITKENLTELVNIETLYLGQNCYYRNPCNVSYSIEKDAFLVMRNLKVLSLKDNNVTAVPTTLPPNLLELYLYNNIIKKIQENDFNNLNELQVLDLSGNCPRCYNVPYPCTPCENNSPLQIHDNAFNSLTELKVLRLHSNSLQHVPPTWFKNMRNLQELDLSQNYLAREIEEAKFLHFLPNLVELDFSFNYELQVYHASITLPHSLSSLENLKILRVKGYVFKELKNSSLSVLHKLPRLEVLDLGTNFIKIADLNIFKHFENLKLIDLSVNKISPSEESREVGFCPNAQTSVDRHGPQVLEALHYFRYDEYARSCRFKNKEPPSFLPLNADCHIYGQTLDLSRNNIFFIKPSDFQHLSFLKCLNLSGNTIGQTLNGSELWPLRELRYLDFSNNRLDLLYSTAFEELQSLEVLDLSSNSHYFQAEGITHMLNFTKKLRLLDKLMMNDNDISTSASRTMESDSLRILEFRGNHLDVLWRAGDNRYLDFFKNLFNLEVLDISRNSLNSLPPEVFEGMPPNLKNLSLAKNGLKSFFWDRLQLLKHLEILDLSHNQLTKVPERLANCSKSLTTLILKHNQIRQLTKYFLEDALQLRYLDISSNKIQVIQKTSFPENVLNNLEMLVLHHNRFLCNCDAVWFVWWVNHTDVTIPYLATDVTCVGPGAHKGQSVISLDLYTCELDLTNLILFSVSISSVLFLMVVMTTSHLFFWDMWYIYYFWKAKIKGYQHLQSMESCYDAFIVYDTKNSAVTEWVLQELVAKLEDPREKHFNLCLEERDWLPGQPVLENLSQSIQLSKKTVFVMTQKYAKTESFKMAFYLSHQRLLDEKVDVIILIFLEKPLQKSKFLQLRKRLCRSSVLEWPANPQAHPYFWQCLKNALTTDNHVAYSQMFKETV", "test": "Murine whole blood assay, ssRNA-induced IFN-α and TNF", "in_short": "(§1)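 Fresh human blood or 129/Sv mouse blood was taken into citrate and diluted 1:1 with RPMI1640. It was pre-incubated 30 min at 37°C, 5% CO2 with increasing concentrations of test compound or 0.25% v/v DMSO (final). Blood was then stimulated with TLR agonists at doses from earlier work, or with R848 (3 μM), and cytokines were quantified. Viability was checked by ATPlite luminescence.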"}, "TLR7/8": {"tested_on": "TLR7/8", "test": "Human PBMC cytokine release, TLR7/8 agonists ssRNA or R848", "conditions": "human PBMCs, IL-6 as readout"}, "TLR9": {"molecular_target": "T2, TLR9 (Homo sapiens, UniProt Q9NR96)", "T2 sequence (Q9NR96 26-1032)": "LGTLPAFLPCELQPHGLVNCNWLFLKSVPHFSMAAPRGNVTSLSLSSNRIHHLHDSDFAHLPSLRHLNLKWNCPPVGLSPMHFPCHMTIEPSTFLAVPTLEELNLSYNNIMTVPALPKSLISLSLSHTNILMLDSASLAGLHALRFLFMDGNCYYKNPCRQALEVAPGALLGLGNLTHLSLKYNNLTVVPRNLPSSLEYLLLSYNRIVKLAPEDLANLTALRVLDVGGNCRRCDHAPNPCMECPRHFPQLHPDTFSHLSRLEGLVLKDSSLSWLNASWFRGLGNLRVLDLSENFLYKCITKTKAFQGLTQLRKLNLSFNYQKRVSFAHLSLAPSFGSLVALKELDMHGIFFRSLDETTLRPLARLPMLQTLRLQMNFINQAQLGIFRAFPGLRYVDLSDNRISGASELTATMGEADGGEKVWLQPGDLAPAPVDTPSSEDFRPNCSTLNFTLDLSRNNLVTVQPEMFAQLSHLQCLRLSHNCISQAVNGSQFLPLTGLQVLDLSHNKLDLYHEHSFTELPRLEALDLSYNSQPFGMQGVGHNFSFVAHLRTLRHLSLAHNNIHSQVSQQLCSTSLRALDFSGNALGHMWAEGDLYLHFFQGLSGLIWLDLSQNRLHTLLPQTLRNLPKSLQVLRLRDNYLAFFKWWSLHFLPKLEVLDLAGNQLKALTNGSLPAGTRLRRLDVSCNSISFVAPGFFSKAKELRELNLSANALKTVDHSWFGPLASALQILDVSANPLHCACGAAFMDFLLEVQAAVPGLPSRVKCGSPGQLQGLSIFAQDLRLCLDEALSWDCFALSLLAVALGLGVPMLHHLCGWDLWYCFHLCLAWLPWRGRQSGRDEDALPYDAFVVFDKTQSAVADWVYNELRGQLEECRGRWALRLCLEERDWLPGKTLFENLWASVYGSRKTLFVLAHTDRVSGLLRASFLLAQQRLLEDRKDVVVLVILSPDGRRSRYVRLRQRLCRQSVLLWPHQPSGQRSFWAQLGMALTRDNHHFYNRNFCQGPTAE", "test": "Human whole blood assay, ODN-IFN-α", "in_short": "as §1"}}, "note": "Values joined by “and” are separate entries in the source; they are usually repeats but may differ in a detail not shown here. Equal entries are not always repeated.", "data": [{"smiles": "Cc1cc(N2CCc3c(c(C)nn3CC34CCC(NC(=O)[C@@H]5COCCN5)(CC3)CC4)C2)c2cnn(C)c2n1", "note": "[MHV370, (S)-N-(4-((5-(1,6-dimethyl-1H-pyrazolo[3,4-b]pyridin-4-yl)-3-methyl-4,5,6,7-tetrahydro-1H-pyrazolo[4,3-c]pyridin-1-yl)methyl)bicyclo[2.2.2]octan-1-yl)morpholine-3-carboxamide]", "values": [{"measurement": "IC50", "setting": "TLR7 [1]", "result": "1 nM and 1.1 nM"}, {"measurement": "IC50", "setting": "TLR7 [2]", "result": "4.1 ± 0.4", "unit": "nM"}, {"measurement": "IC50", "setting": "TLR7 [3]; IC50, CL307-driven reporter gene activity, CL307", "result": "15 ± 10", "unit": "nM"}, {"measurement": "IC50", "setting": "TLR7 [3]; read-out: IC50, R848-driven reporter gene activity, R848", "result": "7 ± 0.1", "unit": "nM"}, {"measurement": "IC50", "setting": "murine TLR7; IC50, TLR7 (ssRNA-IFN-α), mouse blood, mean ± SEM (n)", "result": "58 ± 10", "unit": "nM"}, {"measurement": "potency on mouse whole blood relative to human whole blood (fold lower)", "setting": "murine TLR7; mouse vs human whole blood", "result": "about 10 fold"}, {"measurement": "mode of antagonism (Schild analysis)", "setting": "TLR7/8", "result": "competitive and reversible antagonist"}, {"measurement": "IC50", "setting": "TLR9", "result": 1320, "unit": "nM"}]}]}
